Target: Neuronal acetylcholine receptor subunit alpha-7 (Rattus norvegicus) (UniProt Q05941)
Assay: Agonist activity at rat alpha7 nAChR expressed in HEK293 cells co-expressing human RIC-3 assessed as maximum peak current at 10 uM at holding potential of -90 mV by whole-cell voltage clamp electrophysiology method relative to acetylcholine
Type: cell-based
Procedure, shortened: (§1)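 Concentration-response patch-clamp electrophysiology in HEK-293 cells expressing rat α7 nAChR. EC50 is taken from response area. Efficacy is given as Ymax from both area and peak response.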

Neuronal acetylcholine receptor subunit alpha-7 (Rattus norvegicus), sequence (Q05941 whole entry): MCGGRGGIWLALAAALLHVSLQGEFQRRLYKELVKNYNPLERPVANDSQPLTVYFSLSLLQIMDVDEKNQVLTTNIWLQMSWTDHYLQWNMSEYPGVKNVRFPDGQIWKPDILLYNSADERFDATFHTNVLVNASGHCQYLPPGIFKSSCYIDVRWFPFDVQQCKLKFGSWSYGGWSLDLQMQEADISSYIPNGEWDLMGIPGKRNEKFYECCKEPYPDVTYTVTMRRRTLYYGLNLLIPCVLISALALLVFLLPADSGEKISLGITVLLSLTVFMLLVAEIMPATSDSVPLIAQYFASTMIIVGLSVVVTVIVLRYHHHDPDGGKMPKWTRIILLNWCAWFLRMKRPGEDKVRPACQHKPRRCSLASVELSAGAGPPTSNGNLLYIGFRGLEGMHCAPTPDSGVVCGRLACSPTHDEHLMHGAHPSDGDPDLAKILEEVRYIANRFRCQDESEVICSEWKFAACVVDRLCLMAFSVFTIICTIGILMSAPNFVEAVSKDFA

| Structure (SMILES) | Emax [%] |
| --- | --- |
| Clc1ccc2nc(NC3=NCC4(CN5CCC4CC5)N3)sc2c1 (racemic) | 5 |

Target: Neuronal acetylcholine receptor subunit alpha-7 (Rattus norvegicus, UniProt Q05941)
Sequence (Q05941 whole entry): as above
Assay: Agonist activity at rat alpha7 nAChR expressed in HEK293 cells co-expressing human RIC-3 assessed as area under current curve at holding potential of -90 mV by whole-cell voltage clamp electrophysiology method
Type: cell-based
Procedure, shortened: as §1

| Structure (SMILES) | EC50 [nM] |
| --- | --- |
| Clc1ccc2nc(NC3=NCC4(CN5CCC4CC5)N3)sc2c1 (racemic) | 1200 |

Target: Neuronal acetylcholine receptor subunit alpha-7 (Homo sapiens, UniProt P36544)
Sequence (P36544 whole entry): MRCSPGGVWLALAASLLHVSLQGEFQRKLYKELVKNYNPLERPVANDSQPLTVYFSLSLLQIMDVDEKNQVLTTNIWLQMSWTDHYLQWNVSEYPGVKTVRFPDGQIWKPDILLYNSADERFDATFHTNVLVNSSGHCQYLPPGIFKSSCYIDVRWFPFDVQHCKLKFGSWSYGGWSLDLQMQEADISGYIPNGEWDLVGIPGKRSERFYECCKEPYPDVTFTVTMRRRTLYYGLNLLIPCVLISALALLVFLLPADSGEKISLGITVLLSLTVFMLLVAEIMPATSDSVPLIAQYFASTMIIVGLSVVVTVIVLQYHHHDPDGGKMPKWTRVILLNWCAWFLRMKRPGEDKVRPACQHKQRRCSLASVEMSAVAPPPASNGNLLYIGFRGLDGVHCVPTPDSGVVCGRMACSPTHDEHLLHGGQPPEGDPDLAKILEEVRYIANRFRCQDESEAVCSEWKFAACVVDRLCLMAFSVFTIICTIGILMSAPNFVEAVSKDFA
Assay: Agonist activity at alpha7 nAChR (unknown origin) expressed in HEK293 cells assessed as increase in calcium influx by Fluo-4-AM dye based FLIPR assay
Type: cell-based
Procedure, shortened: (§2)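 Ca2+-based fluorescence imaging plate reader screen, run as two assays: α7 nAChR agonism and 5-HT3A receptor antagonism. Number of determinations recorded per value.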

| Structure (SMILES) | EC50 [nM] |
| --- | --- |
| Clc1ccc2c(NC3=NCC4(CN5CCC4CC5)N3)ncnn12 (stereo not drawn) | 62 |
| Clc1cccc2sc(NC3=NCC4(CN5CCC4CC5)N3)nc12 (racemic) | 120 |
| COc1cc(NC2=NCC3(CN4CCC3CC4)N2)ncn1 (racemic) | 1300 |
| Clc1ccc2nc(NC3=NCC4(CN5CCC4CC5)N3)sc2n1 (racemic) | 56 |
| Clc1ccc2nc(NC3=NCC4(CN5CCC4CC5)N3)sc2c1 (racemic) | 150 |

Target: Neuronal acetylcholine receptor subunit alpha-7 (Rattus norvegicus) (UniProt Q05941)
Assay: Agonist activity at rat alpha7 nAChR expressed in HEK293 cells co-expressing human RIC-3 assessed as area under current curve at 10 uM at holding potential of -90 mV by whole-cell voltage clamp electrophysiology method relative to acetylcholine
Type: cell-based
Procedure, shortened: as §1

| Structure (SMILES) | Emax [%] |
| --- | --- |
| Clc1ccc2nc(NC3=NCC4(CN5CCC4CC5)N3)sc2c1 (racemic) | 33 |

Target: T1, 5-hydroxytryptamine receptor 3A (Homo sapiens, UniProt P46098)
T1 sequence (P46098 whole entry): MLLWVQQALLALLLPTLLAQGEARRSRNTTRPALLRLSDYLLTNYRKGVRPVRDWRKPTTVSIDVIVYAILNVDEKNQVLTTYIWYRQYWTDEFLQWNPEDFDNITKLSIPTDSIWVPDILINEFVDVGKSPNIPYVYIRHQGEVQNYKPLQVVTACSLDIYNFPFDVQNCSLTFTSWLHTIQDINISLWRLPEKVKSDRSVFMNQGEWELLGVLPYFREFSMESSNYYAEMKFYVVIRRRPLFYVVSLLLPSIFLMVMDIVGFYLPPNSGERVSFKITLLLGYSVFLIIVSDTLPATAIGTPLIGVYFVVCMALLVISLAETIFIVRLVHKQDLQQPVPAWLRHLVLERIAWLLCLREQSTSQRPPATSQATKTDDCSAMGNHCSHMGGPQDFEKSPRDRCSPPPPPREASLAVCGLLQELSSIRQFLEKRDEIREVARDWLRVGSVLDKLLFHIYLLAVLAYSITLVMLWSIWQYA
Assay: Antagonist activity at 5-HT3A receptor (unknown origin) assessed as decrease in calcium influx by Fluo-4-AM dye based FLIPR assay
Procedure, shortened: as §2

| Structure (SMILES) | IC50 [nM] |
| --- | --- |
| Clc1ccc2c(NC3=NCC4(CN5CCC4CC5)N3)ncnn12 (stereo not drawn) | 38000 |
| Clc1cccc2sc(NC3=NCC4(CN5CCC4CC5)N3)nc12 (racemic) | 38 |
| COc1cc(NC2=NCC3(CN4CCC3CC4)N2)ncn1 (racemic) | > 100000 |
| Clc1ccc2nc(NC3=NCC4(CN5CCC4CC5)N3)sc2n1 (racemic) | 32000 |
| Clc1ccc2nc(NC3=NCC4(CN5CCC4CC5)N3)sc2c1 (racemic) | 18000 |

Organism: Homo sapiens
Assay: Selectivity ratio of IC50 for 5-HT3A receptor (unknown origin) to EC50 for alpha7 nAChR (unknown origin) expressed in HEK293 cells
Type: cell-based
Procedure, shortened: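 Selectivity ratio calculated as 5-HT3A IC50 (FLIPR Ca2+ antagonist assay) divided by α7 EC50 (FLIPR Ca2+ agonist assay).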

| Structure (SMILES) | Ratio IC50/EC50 |
| --- | --- |
| Clc1ccc2c(NC3=NCC4(CN5CCC4CC5)N3)ncnn12 (stereo not drawn) | 610 |
| Clc1cccc2sc(NC3=NCC4(CN5CCC4CC5)N3)nc12 (racemic) | 0.32 |
| COc1cc(NC2=NCC3(CN4CCC3CC4)N2)ncn1 (racemic) | > 77 |
| Clc1ccc2nc(NC3=NCC4(CN5CCC4CC5)N3)sc2n1 (racemic) | 570 |
| Clc1ccc2nc(NC3=NCC4(CN5CCC4CC5)N3)sc2c1 (racemic) | 120 |
